These compounds were tested against Trypanothione reductase (Trypanosoma cruzi, UniProt P28593) (assay: Inhibitory activity against Trypanosoma cruzi trypanothione disulfide reductase, assay in presence of 57 uM T(S)2.).
How it was run: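 Assay contained 250 µM NADPH, 57 µM T(S)₂, inhibitor at 0.3–50 µM and 1% DMSO final. Started with enzyme; NADPH loss followed at 340 nm. IC50 in duplicate.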

Sequence of Trypanothione reductase (P28593 whole entry): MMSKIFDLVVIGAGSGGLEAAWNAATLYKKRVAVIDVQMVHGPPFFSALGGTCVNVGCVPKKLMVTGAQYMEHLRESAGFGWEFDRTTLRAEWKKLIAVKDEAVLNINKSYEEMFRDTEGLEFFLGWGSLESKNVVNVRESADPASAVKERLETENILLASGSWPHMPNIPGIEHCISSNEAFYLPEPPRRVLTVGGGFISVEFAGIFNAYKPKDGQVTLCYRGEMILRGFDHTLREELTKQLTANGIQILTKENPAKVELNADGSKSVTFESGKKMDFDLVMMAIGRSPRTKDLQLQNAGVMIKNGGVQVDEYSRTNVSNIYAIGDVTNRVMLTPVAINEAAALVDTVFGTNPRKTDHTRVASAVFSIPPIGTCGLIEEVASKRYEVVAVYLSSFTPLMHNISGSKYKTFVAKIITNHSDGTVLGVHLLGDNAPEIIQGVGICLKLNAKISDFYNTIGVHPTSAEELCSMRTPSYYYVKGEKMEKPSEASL

SMILES	IC50
Cc1c(N=CCCCN)c(O)c2c(O)cccc2c1O [3-(4-Amino-butylamino)-5-hydroxy-2-methyl-[1,4]naphthoquinone]	> 57 µM
Cc1c(C=CCNC(=O)OC(C)(C)C)c(O)c2c(O)cccc2c1O [[3-(8-Hydroxy-3-methyl-1,4-dioxo-1,4-dihydro-naphthalen-2-yl)-propyl]-carbamic acid tert-butyl ester]	> 25 µM
Cc1c(C=CC(=O)O)c(O)c2c(O)cccc2c1O [3-(8-Hydroxy-3-methyl-1,4-dioxo-1,4-dihydro-naphthalen-2-yl)-propionic acid]	> 50 µM
Cc1c(N=CCCNCCCCNCCCN)c(O)c2c(O)cccc2c1O	28 µM
Cc1c(C=CCC(=O)O)c(O)c2c(O)cccc2c1O [4-(8-Hydroxy-3-methyl-1,4-dioxo-1,4-dihydro-naphthalen-2-yl)-butyric acid]	> 50 µM
Cc1c(N=CCCN2CCN(C)CC2)c(O)c2ccccc2c1O [2-Methyl-3-[3-(4-methyl-piperazin-1-yl)-propylamino]-[1,4]naphthoquinone]	> 57 µM
CN1CCN(CCCNC(=O)C=Cc2c(CCC(=O)NCCCN3CCN(C)CC3)c(O)c3cccc(O)c3c2O)CC1 [3-(8-Hydroxy-3-{2-[3-(4-methyl-piperazin-1-yl)-propylcarbamoyl]-ethyl}-1,4-dioxo-1,4-dihydro-naphthalen-2-yl)-N-[3-(4-methyl-piperazin-1-yl)-propyl]-propionamide]	> 50 µM
O=C(O)CCCC=Cc1c(CCCCCC(=O)O)c(O)c2ccccc2c1O [6-[3-(5-Carboxy-pentyl)-1,4-dioxo-1,4-dihydro-naphthalen-2-yl]-hexanoic acid]	> 50 µM
Cc1c(CC=NC(=O)OC(C)(C)C)c(O)c2c(O)cccc2c1O [[2-(8-Hydroxy-3-methyl-1,4-dioxo-1,4-dihydro-naphthalen-2-yl)-ethyl]-carbamic acid tert-butyl ester]	> 25 µM
Cc1c(C=CC(=O)NCCCCNCCCNC(=O)C=Cc2c(C)c(O)c3cccc(O)c3c2O)c(O)c2c(O)cccc2c1O [3-(8-Hydroxy-3-methyl-1,4-dioxo-1,4-dihydro-naphthalen-2-yl)-N-(4-{3-[3-(8-hydroxy-3-methyl-1,4-dioxo-1,4-dihydro-naphthalen-2-yl)-propionylamino]-propylamino}-butyl)-propionamide]	2.9 µM
Cc1c(N=CCCN2CCN(C)CC2)c(O)c2c(O)cccc2c1O [5-Hydroxy-2-methyl-3-[3-(4-methyl-piperazin-1-yl)-propylamino]-[1,4]naphthoquinone]	> 57 µM
Cc1c(CC=NC(=O)OC(C)(C)C)c(O)c2ccccc2c1O [[2-(3-Methyl-1,4-dioxo-1,4-dihydro-naphthalen-2-yl)-ethyl]-carbamic acid tert-butyl ester]	> 50 µM
Cc1c(N=CCCNCCCCNCCCN)c(O)c2ccccc2c1O [2-{3-[4-(3-Amino-propylamino)-butylamino]-propylamino}-3-methyl-[1,4]naphthoquinone]	28 µM
CN1CCN(CCCNC(=O)CC=Cc2c(CCCC(=O)NCCCN3CCN(C)CC3)c(O)c3cccc(O)c3c2O)CC1 [4-(5-Hydroxy-3-{3-[3-(4-methyl-piperazin-1-yl)-propylcarbamoyl]-propyl}-1,4-dioxo-1,4-dihydro-naphthalen-2-yl)-N-[3-(4-methyl-piperazin-1-yl)-propyl]-butyramide]	11 µM
Cc1c(C=CCC(=O)NCCCNCCCNC(=O)CC=Cc2c(C)c(O)c3ccccc3c2O)c(O)c2ccccc2c1O [4-(3-Methyl-1,4-dioxo-1,4-dihydro-naphthalen-2-yl)-N-(3-{3-[4-(3-methyl-1,4-dioxo-1,4-dihydro-naphthalen-2-yl)-butyrylamino]-propylamino}-propyl)-butyramide]	11 µM
Cc1c(N=CCCC=Nc2c(C)c(O)c3ccccc3c2O)c(O)c2ccccc2c1O [2-methyl-3-[4-(3-methyl-1,4-dioxo-1,4-dihydro-2-naphthalenylamino)butylamino]-1,4-dihydro-1,4-naphthalenedione]	> 57 µM
Cc1c(C=CCC(=O)NCCCN2CCN(CCCNC(=O)CC=Cc3c(C)c(O)c4cccc(O)c4c3O)CC2)c(O)c2c(O)cccc2c1O [4-(8-Hydroxy-3-methyl-1,4-dioxo-1,4-dihydro-naphthalen-2-yl)-N-[3-(4-{3-[4-(8-hydroxy-3-methyl-1,4-dioxo-1,4-dihydro-naphthalen-2-yl)-butyrylamino]-propyl}-piperazin-1-yl)-propyl]-butyramide]	2.3 µM
Cc1c(N=CCCCN)c(O)c2ccccc2c1O [2-(4-Amino-butylamino)-3-methyl-[1,4]naphthoquinone]	> 57 µM

Reference: BindingDB's records for doi:10.1021/jm001079l (Umr 8525 Cnrs - Universit&#233, 2001)
